Data on one molecule can be found in ChEMBL document CHEMBL4725355, “Design, Synthesis, and Preclinical Evaluation of 3-Methyl-6-(5-thiophenyl)-1,3-dihydro-imidazo[4,5-b]pyridin-2-ones as Selective GluN2B Negative Allosteric Modulators for the Treatment of Mood Disorders” (J Med Chem, 2020).

For orientation: Cmax means the highest concentration seen after dosing. As a reminder, the half-life is the time needed for the level to fall by half in the phase considered. For orientation: Tmax means the time at which the peak concentration occurs. As a reminder, the AUC(0-t) is exposure summed from dosing to a finite time, without extrapolation to infinity. Low readings indicate low exposure, high ones high exposure. One may read the solubility as the dissolved amount per volume that the medium holds. Read a low solubility as a poorly soluble substance. For orientation: IC50 means the point on the concentration scale where inhibition reaches its midpoint. Broadly, the clearance is a measure of how efficiently the substance is removed, as volume per time. By AUC(0-inf) is commonly meant the area under the concentration-time curve extrapolated to infinity. Low readings indicate less exposure, high ones more exposure.

Converted amounts (≈) assume the structure as drawn. Where only a bound is given, the exact number is not on record here.

A short description of data set [1]: Cmax in Sprague-Dawley rat at 125 mg/kg, po administered via gavage after 24 hrs using HPMC formulation by LC-MS/MS analysis. Set-up: route oral, time 24 hrs, dose 125 mg/kg. The following applies: in vivo. The class given is ADME, organism-based. In outline:
(§1)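 Single oral gavage dose to male Sprague Dawley rats, 3 per dose level. Vehicles were a standard suspension in 5% HPMC (125, 250, 500 or 1000 mg/kg) or a nanosuspension (API:polymer 4:1), with stock diluted in vehicle on the day of dosing (100, 250 or 500 mg/kg). Blood was sampled at time points from 0.5 to 24 h.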

Data set [2] in a line: Cmax in Sprague-Dawley rat at 250 mg/kg, po administered via gavage after 24 hrs using nanosuspension formulation by LC-MS/MS analysis. The class given is ADME, organism-based. Set-up: route oral, time 24 hrs, dose 250 mg/kg. The following applies: in vivo. An outline of the steps: as §1
A short description of data set [3]: Drug level in Sprague-Dawley rat brain hippocampus at 0.03 mg/kg, iv after 30 min by LC-MS/MS analysis. It is filed as ADME, organism-based. The note with it: read-out: Drug uptake. In outline: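 Single i.v. dose of 0.03 mg/kg in 50% (w/v) PEG/water, pH 7.4; rats n=3 per group, killed at 5, 10, 30, 60 and 120 min. Cerebellum, cortex, striatum and hippocampus dissected, weighed and homogenized; drug quantified by LC-MS/MS and normalized to tissue weight. P<0.05 taken as significant versus cerebellum.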

Data set [4] is described as follows: Half life in mouse at 0.5 mg/kg, iv by LC-MS/MS analysis. It is filed as ADME, organism-based. The following applies: in vivo.
Data set [5] in a line: Half life in dog at 0.5 mg/kg, po by LC-MS/MS analysis. The following applies: in vivo. It is filed as ADME, organism-based, Canis lupus familiaris.
Data set [6] in a line: Tmax in Sprague-Dawley rat at 100 mg/kg, po administered via gavage after 24 hrs using nanosuspension formulation by LC-MS/MS analysis. It is filed as ADME, organism-based. The following applies: in vivo. An outline of the steps:
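Single oral gavage of a nanosuspension (API:polymer 4:1), diluted with vehicle on the dosing day, at 100, 250 or 500 mg/kg to male Sprague Dawley rats, 3 per dose. Plasma was sampled from 0.5 to 24 h.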

Data set [7] in a line: AUC (0 to 24 hrs) in Sprague-Dawley rat at 1000 mg/kg, po administered via gavage after 24 hrs using HPMC formulation by LC-MS/MS analysis. It is filed as ADME, organism-based. Also on record: route oral, dose 1000 mg/kg, time <=24. The following applies: in vivo.
The nature of data set [8]: Solubility of compound in FASSIF at pH 6.8 measured after 3 days. It is filed as physicochemical. The note with it: time 3 day. In outline: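 Solubility in aqueous buffer at pH 2 and pH 7, and in simulated gastric and intestinal fluids.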
Data set [9] can be described thus: Cmax in Sprague-Dawley rat at 500 mg/kg/day, po administered as nanosuspension measured for 14 days measured post last dose by LC-MS/MS analysis. It is filed as ADME, organism-based. The following applies: in vivo. Set-up: route oral, time 14 day, dose 500 mg/kg/day. In outline: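 Repeated daily oral dosing of the nanosuspension to rats for 14 days, up to 500 mg/kg/day.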

Data set [10] is described as follows: Tmax in Sprague-Dawley rat brain at 3 mg/kg, po by LC-MS/MS analysis. It is filed as ADME, organism-based. In outline:
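Rats dosed orally at 3 mg/kg in 20% HP-β-CD. Brain concentrations were measured over a 6 h time course (0.5, 2, 6 h) alongside ex vivo GluN2B occupancy, n=2.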

Data set [11] is described as follows: Solubility of compound in 20% hydroxypropyl-beta-cyclodextrin. The class given is physicochemical. In outline: (§2)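 Solubility of the compound assessed in dosing excipients, including 30% SBE-β-CD, 50% PEG-400 and 20% HP-β-CD. The aim was a solution usable for rat dosing; the 20% HP-β-CD formulation was checked for a 0.1 mg/mL solution to support a 0.5 mg/kg dose.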

Data set [12] can be described thus: Ratio of Cmax in Sprague-Dawley rat at 500 mg/kg, po administered via gavage after 24 hrs using nanosuspension formulation by LC-MS/MS analysis to EC70 for ex vivo receptor occupancy at GluN2B in po dosed Sprague-Dawley rat assessed as 3-[3H] 1-(azetidin-1-yl)-2-[6-(4-fluoro-3-methyl-phenyl)pyrrolo[3,2-b]pyridin-1-yl]-ethanone labelling. The class given is ADME, organism-based.

Data set [13] can be described thus: Ratio of Cmax in Sprague-Dawley rat at 500 mg/kg/day, po administered as nanosuspension measured for 14 days to EC70 for ex vivo receptor occupancy at GluN2B in po dosed Sprague-Dawley rat assessed as 3-[3H] 1-(azetidin-1-yl)-2-[6-(4-fluoro-3-methyl-phenyl)pyrrolo[3,2-b]pyridin-1-yl]-ethanone labelling. It is filed as ADME, organism-based. The following applies: 336 h.

Data set [14] in a line: Negative allosteric modulation of human GluN1a/GluN2A receptor expressed in CHO cells assessed as inhibition of glutamate and glycine-induced calcium flux preincubated for 5 mins followed by glutamate and glycine addition and measured after 5 mins by calcium 5 dye based FLIPR assay. The class given is cell-based. An outline of the steps: (§3)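 Tet-On CHO T-Rex cells expressing hGluN1a with GluN2A, 2B, 2C or 2D, plated at 20,000 cells/well and induced 24 h before the assay in the presence of ketamine. Cells loaded 1 h at room temperature with Calcium 5 dye, pH 7.4 HEPES buffer. Compound added 5 min, then glutamate (~EC80) plus 10 µM glycine for 5 min; FLIPR fluorescence normalized to control wells. Three independent runs in duplicate (two for some).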
A general note: Calcium flux is commonly read through the fluorescence of an indicator in the cells.

A short description of data set [15]: Clearance in mouse at 0.5 mg/kg, iv by LC-MS/MS analysis. The following applies: in vivo. It is filed as ADME, organism-based.
Data set [16] can be described thus: Intrinsic clearance in rat liver microsomes at 1 uM after 5 to 60 mins in presence of NADPH by LC-MS/MS analysis. It is filed as ADME, Microsome. The following applies: time 5-60 min, read-out: CLH.
Data set [17] in a line: Ratio of Cmax in Sprague-Dawley rat at 500 mg/kg, po administered via gavage after 24 hrs using HPMC formulation by LC-MS/MS analysis to EC70 for ex vivo receptor occupancy at GluN2B in po dosed Sprague-Dawley rat assessed as 3-[3H] 1-(azetidin-1-yl)-2-[6-(4-fluoro-3-methyl-phenyl)pyrrolo[3,2-b]pyridin-1-yl]-ethanone labelling. It is filed as ADME, organism-based.
Another data set has as its target Cytochrome P450 2C9 (Homo sapiens, UniProt P11712). Kind of data set: Inhibition of CYP2C9 in human liver microsomes using tolbutamide as substrate measured after 15 mins by LC-MS/MS analysis. It is filed as ADME. In outline:
(§4)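 Human liver microsomes incubated with isoform-specific probe substrates and the test compound at concentrations up to 20 µM. IC50 derived from inhibition of metabolite formation; mean of two independent experiments, with known specific inhibitors as positive controls.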
(In general: Liver microsomes are vesicles of endoplasmic reticulum, rich in cytochrome P450 enzymes.)

Data set [18] is described as follows: Negative allosteric modulation of human GluN1a/GluN2B receptor expressed in CHO cells assessed as inhibition of glutamate and glycine-induced calcium flux preincubated for 5 mins followed by glutamate and glycine addition and measured after 5 mins by calcium 5 dye based FLIPR assay. It is filed as cell-based. An outline of the steps: as §3
The nature of data set [19]: Ratio of Cmax in Sprague-Dawley rat at 1000 mg/kg, po administered via gavage after 24 hrs using HPMC formulation by LC-MS/MS analysis to EC70 for ex vivo receptor occupancy at GluN2B in po dosed Sprague-Dawley rat assessed as 3-[3H] 1-(azetidin-1-yl)-2-[6-(4-fluoro-3-methyl-phenyl)pyrrolo[3,2-b]pyridin-1-yl]-ethanone labelling. It is filed as ADME, organism-based.
Data set [20] is described as follows: Solubility of compound in 50% polyethylene glycol 400. The class given is physicochemical. An outline of the steps: as §2
A further data set has as its target Cytochrome P450 3A4 (Homo sapiens, UniProt P08684). The data set can be described thus: Inhibition of CYP3A4 in human liver microsomes using nifedipine as substrate measured after 15 mins by LC-MS/MS analysis. It is filed as ADME. An outline of the steps: as §4
Data set [21] is described as follows: AUC (infinity) in Sprague-Dawley rat at 2.5 mg/kg, po by LC-MS/MS analysis. It is filed as ADME, organism-based. Set-up: time infinity, route oral, dose 2.5 mg/kg. The note with it: in vivo. In outline:
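Rat PK with IV and PO dosing, n=3. The usual doses were 0.5 mg/kg IV and 2.5 mg/kg PO in 20% HP-β-CD. One compound was instead given at 0.1 mg/kg IV and 0.5 mg/kg PO.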

Sequence of Cytochrome P450 3A4 (P08684 whole entry): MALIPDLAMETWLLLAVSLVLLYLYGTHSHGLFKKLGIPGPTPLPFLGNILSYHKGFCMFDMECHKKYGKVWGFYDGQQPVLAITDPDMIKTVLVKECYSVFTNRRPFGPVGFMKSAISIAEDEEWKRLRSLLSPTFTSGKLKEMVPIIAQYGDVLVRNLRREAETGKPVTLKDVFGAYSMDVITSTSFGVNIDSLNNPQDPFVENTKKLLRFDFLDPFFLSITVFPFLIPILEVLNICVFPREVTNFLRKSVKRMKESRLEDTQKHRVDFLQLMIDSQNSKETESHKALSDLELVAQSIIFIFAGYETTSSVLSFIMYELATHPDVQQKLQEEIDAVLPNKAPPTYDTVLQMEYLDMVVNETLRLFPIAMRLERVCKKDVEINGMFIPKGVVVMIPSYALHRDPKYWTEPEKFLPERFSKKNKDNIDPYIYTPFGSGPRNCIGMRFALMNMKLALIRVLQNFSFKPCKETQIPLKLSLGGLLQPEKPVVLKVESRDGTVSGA
Sequence of Cytochrome P450 2C9 (P11712 whole entry, canonical isoform): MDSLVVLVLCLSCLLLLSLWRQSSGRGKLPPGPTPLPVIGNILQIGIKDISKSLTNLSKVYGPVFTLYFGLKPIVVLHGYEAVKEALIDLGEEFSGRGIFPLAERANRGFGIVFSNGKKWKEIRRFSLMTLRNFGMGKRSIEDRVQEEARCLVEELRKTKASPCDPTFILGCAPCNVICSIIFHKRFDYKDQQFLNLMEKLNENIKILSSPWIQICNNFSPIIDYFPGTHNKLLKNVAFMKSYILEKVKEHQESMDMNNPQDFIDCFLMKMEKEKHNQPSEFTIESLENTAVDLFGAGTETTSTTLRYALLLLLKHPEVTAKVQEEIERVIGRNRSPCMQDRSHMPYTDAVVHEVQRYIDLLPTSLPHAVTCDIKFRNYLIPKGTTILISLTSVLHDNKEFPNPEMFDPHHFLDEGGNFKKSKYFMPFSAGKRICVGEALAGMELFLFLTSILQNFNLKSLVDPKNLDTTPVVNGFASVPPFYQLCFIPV

For `Cn1c(=O)n(CC(=O)N2CCC2)c2cc(-c3ccc(C(F)(F)F)s3)cnc21`, the values for the Cmax in data set [1], in data set [2] and in data set [9] were 4240 ng/mL, 12500 ng/mL and 21700 ng/mL, respectively. In addition, the concentration at 0.5 h in data set [3] amounted to 22.7 ng/mL. For the same molecule, the half-life in [4] was 54 min; in [5] it was 42 min. The Tmax in data set [6] was 162 min; in data set [10], 30 min. In [7], this molecule yielded an exposure AUC(0-t) of 22300 ng·h/mL. This molecule also registered a solubility at 72 h in data set [8] of 8.4 µM (≈ 3.33 µg/mL). Further, the solubility in data set [11] and in data set [20] was below 1000 µg/mL each time. The Ratio in data set [12] amounted to 26; in data set [13], 31; in data set [17], 9; in data set [19] it was 10. Moreover, the 50% inhibitory concentration (IC50) in data set [14] is above 10 µM; against Cytochrome P450 2C9, above 50 µM; in [18], 0.031 µM; at Cytochrome P450 3A4 it was above 50 µM. Further, the clearance in data set [15] amounted to 54 mL/min/kg. Moreover, the microsomal CLint at 1 µM in data set [16] was 26.3 µL/min/mg. In [21], the total exposure AUC(0-inf) is 1830 ng·h/mL.
